Activity calls are given as the source filed them. The rule behind the calls is not given here.
Tests used:
[1] = test system: Syrian golden hamster; assay: Toxicity in Syrian golden hamster at 100 mg/kg, po administered via gavage as single dose; format: organism-based, Mesocricetus auratus; design: dose 100 mg/kg, route oral; settings: in vivo
[2] = test system: Leishmania donovani; assay: Induction of apoptosis in Leishmania donovani MHOM/IN/80/Dd8 promastigotes assessed as drop in mitochondrial membrane potential at 0.78 uM after 48 hrs by JC-1 dye based flow cytometry (reference value: 5.87%); format: functional
[3] = Tmax in Syrian golden hamster at 100 mg/kg, po administered via gavage as single dose by HPLC-UV analysis; format: ADME, organism-based, Mesocricetus auratus; design: dose 100 mg/kg, route oral; settings: in vivo
Method in brief: (§1)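 Male Syrian golden hamsters (100 ± 15 g) given a single oral dose of 100 mg/kg. Plasma stored at −70 °C and assayed by HPLC-UV. Concentration–time profiles analysed non-compartmentally; values mean ± SD.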

[4] = target: Albumin (Bos taurus, UniProt P02769); assay: Binding affinity to bovine serum albumin at 1 mmol/L by fluorescence spectrophotometer analysis; format: ADME; settings: cattle, isolated protein, 1000 µM
Sequence of Albumin (P02769 whole entry): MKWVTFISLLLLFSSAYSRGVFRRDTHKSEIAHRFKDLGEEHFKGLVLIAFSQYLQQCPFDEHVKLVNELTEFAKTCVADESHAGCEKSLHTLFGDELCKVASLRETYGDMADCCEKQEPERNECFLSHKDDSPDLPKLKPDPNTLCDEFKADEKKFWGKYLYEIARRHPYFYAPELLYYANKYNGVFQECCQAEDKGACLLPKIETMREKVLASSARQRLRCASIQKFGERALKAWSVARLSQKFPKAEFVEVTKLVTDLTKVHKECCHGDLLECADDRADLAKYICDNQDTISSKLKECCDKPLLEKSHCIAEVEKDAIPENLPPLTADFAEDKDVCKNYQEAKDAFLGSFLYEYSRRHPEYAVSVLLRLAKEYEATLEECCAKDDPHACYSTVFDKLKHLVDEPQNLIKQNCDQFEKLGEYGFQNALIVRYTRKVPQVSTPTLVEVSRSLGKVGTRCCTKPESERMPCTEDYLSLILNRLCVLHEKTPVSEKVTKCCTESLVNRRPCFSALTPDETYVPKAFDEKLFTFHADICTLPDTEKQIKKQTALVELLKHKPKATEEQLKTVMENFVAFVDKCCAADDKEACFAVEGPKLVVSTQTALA
Method in brief: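 BSA at 1.00 × 10⁻⁵ mol/L in 0.10 M Tris-HCl, pH 7.4, titrated with successive additions of 1.00 × 10⁻³ mol/L compound stock. Excitation at 280 nm, emission recorded 300−450 nm. Quenching analysed by Stern–Volmer and modified Stern–Volmer equations (τ₀ = 10⁻⁸ s).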

[5] = test system: Leishmania donovani; assay: Induction of early apoptosis in Leishmania donovani MHOM/IN/80/Dd8 promastigotes at 0.78 uM after 72 hrs by Annexin V-FITC/propidium iodide staining based flow cytometry (reference value: 13.70%); format: functional
[6] = test system: Leishmania donovani; assay: Antileishmanial activity against Leishmania donovani MHOM/IN/80/Dd8 amastigotes infected in syrian golden hamster assessed as decrease in parasite count in spleen at 100 mg/kg/day, po for 5 days measured on day 7 after last dose administration by giemsa staining; format: functional; settings: MHOM/IN/80/Dd8, Spleen
Method in brief: (§2)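 Golden hamsters of either sex infected intracardially with 1 × 10⁷ L. donovani Dd8 amastigotes. After 15−20 days, pretreatment spleen biopsy; animals with +1 grade infection (5−10 amastigotes/100 spleen cell nuclei) used, 5−6 per compound. Aqueous suspensions dosed IP or PO for 5−10 consecutive days starting 2 days after biopsy. Splenic biopsies on day 7 and 28 after last dose, Giemsa counts; PI = 100 − [(ANAT×100)/(INAT×TIUC)].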

[7] = test system: Leishmania donovani; assay: Induction of early apoptosis in Leishmania donovani MHOM/IN/80/Dd8 promastigotes at 0.78 uM after 24 hrs by Annexin V-FITC/propidium iodide staining based flow cytometry (reference value: 13.70%); format: functional
[8] = test system: Leishmania donovani; assay: Antileishmanial activity against Leishmania donovani MHOM/IN/80/Dd8 amastigotes infected in syrian golden hamster assessed as decrease in parasite count in spleen at 50 mg/kg/day, po for 5 days measured on day 28 after last dose administration by giemsa staining; format: functional; settings: MHOM/IN/80/Dd8, Spleen; method in brief: as §2
[9] = Selectivity index, ratio of CC50 for African green monkey Vero cells to IC50 for Leishmania donovani MHOM/IN/80/Dd8 intracellular amastigote form expressing luciferase gene infected in mouse J774A1 cells; format: functional, J774.A1
Method in brief: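 Ratio of CC₅₀ in Vero cells (72 h MTT) to IC₅₀ against luciferase-expressing amastigotes in J774A.1 macrophages (72 h luminescence).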

[10] = test system: Leishmania donovani; assay: Induction of necrosis in Leishmania donovani MHOM/IN/80/Dd8 promastigotes at 0.78 uM after 72 hrs by Annexin V-FITC/propidium iodide staining based flow cytometry; format: functional, organism-based
[11] = test system: Leishmania donovani; assay: Induction of apoptosis in Leishmania donovani MHOM/IN/80/Dd8 promastigotes assessed as drop in mitochondrial membrane potential at 0.78 uM after 6 hrs by JC-1 dye based flow cytometry (reference value: 5.87%); format: functional
[12] = Stability of the compound in simulated gastric fluid at 10 uM by HPLC-UV analysis; format: physicochemical; settings: simulated gi fluid
Method in brief: (§3)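 Simulated gastric and intestinal fluids made to USP specifications. Compound at 10 μM incubated in SGF sampled at 0, 15, 30 and 60 min, and in SIF at 0, 30, 60, 90 and 120 min. Mean ± SEM.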

[13] = Cmax in Syrian golden hamster at 100 mg/kg, po administered via gavage as single dose by HPLC-UV analysis; format: ADME, organism-based, Mesocricetus auratus; design: dose 100 mg/kg, route oral; settings: in vivo; method in brief: as §1
[14] = Stability of the compound in simulated intestinal fluid assessed as compound degradation at 10 uM by HPLC-UV analysis; format: physicochemical; settings: read-out: Drug degradation; method in brief: as §3
[15] = AUC (0 to infinity) in Syrian golden hamster at 100 mg/kg, po administered via gavage as single dose by HPLC-UV analysis; format: ADME, organism-based, Mesocricetus auratus; design: time infinity, dose 100 mg/kg, route oral; settings: plasma
[16] = test system: J774.A1; assay: Increase in IL-12 production in mouse J774A1 cells infected with Leishmania donovani at IC50 concentration after 24 hrs by sandwich ELISA relative to control; format: functional
Method in brief: (§4)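 J774A.1 macrophages (1 × 10⁶) infected with Leishmania at 1:10, treated in 6-well plates at the compound's IC₅₀ concentration, 37 °C, CO₂. Supernatants from normal, infected-untreated and infected-treated cells collected after 24 h. IL-12, TNF-α, IL-10 and TGF-β measured by sandwich ELISA at 450 nm, in pg/mL. Two independent experiments in duplicate, mean ± SD; Student's t test against infected control.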

[17] = test system: Leishmania donovani; assay: Antileishmanial activity against extracellular promastigote form of Leishmania donovani MHOM/IN/80/Dd8 expressing firefly luciferase gene assessed as inhibition of parasitic multiplication at 25 uM after 96 hrs by luminescence analysis; format: functional; settings: MHOM/IN/80/Dd8, 96 h
Method in brief: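 Late-log luciferase-expressing Dd8 promastigotes, 5 × 10⁵/mL in complete M-199, incubated with compound at 24 °C for 96 h. Aliquot mixed with Steady Glo and luminescence read as RLU. Inhibition of multiplication taken from luciferase signal of treated versus untreated parasites.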

[18] = test system: J774.A1; assay: Decrease in TGF-beta production in mouse J774A1 cells infected with Leishmania donovani at IC50 concentration after 24 hrs by sandwich ELISA relative to control; format: functional; method in brief: as §4
[19] = test system: Leishmania donovani; assay: Antileishmanial activity against Leishmania donovani MHOM/IN/80/Dd8 amastigotes infected in syrian golden hamster assessed as decrease in parasite count in spleen at 100 mg/kg/day, po for 5 days measured on day 28 after last dose administration by giemsa staining; format: functional; settings: MHOM/IN/80/Dd8, Spleen; method in brief: as §2
[20] = Apparent oral volume of distribution in Syrian golden hamster at 100 mg/kg, po administered via gavage as single dose by HPLC-UV analysis; format: ADME, organism-based, Mesocricetus auratus; design: dose 100 mg/kg, route oral; settings: in vivo; method in brief: as §1
[21] = In vitro metabolic stability in syrian golden hamster liver S9 fraction at 10 uM in absence of NADPH; format: ADME, Mesocricetus auratus; settings: s9, 10 µM
Method in brief: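 Hamster liver S9 (2 mg/mL protein), 50 mM Tris, 20 mM MgCl₂, 2 mM NADPH preincubated 10 min, then compound added at 10 μM final (1% organic) at 37 °C in triplicate. Sampled 0−60 min; no-NADPH control sampled at 0, 15, 30 and 60 min. Quenched with ice-cold methanol, extracted by LLE. Data as % parent remaining versus 0 min; testosterone as positive control.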

[22] = test system: J774.A1; assay: Increase in TNF-alpha production in mouse J774A1 cells infected with Leishmania donovani at IC50 concentration after 24 hrs by sandwich ELISA relative to control; format: functional; method in brief: as §4
[23] = Terminal half life in Syrian golden hamster at 100 mg/kg, po administered via gavage as single dose by HPLC-UV analysis; format: ADME, organism-based, Mesocricetus auratus; design: dose 100 mg/kg, route oral; settings: in vivo, read-out: beta t1/2 (converted); method in brief: as §1

CC(C)=CCCC1(C)C=Cc2c(ccc(C(=O)/C=C/c3cccnc3)c2O)O1 (centres undefined)
Activity [1]: Non-toxic | Activity [2]: 61.67% | Tmax [3]: 0.625 h | KSV [4]: 2.7 ×10⁵ L/mol | Kq [4]: 2.7 ×10¹³ L/mol/s | Activity [5]: 66.14% | inhibition in vivo at 100 mg/kg/day [6]: 84.7% | Activity [7]: 30.79% | inhibition in vivo at 50 mg/kg/day [8]: 55.4% | Ratio CC50/IC50 [9]: 7.5 | Activity [10]: inactive | Activity [11]: 10.47% | Stability [12]: Stable | Cmax [13]: 820 ng/mL | degraded at 10 µM [14]: 30% | AUC(0-inf) [15]: 3700 ng·h/mL | fold change (FC) [16]: 16 | inhibition at 25 µM [17]: 99.8% | fold change (FC) [18]: 4.08 | inhibition in vivo at 100 mg/kg/day [19]: 84.5% | Vd/F [20]: 392 L/kg | Stability [21]: Stable | fold change (FC) [22]: 11.6 | half-life [23]: 7.4 h
